Experiment: Adverse events
Type: in vivo, human
In short: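 Patients with germline BRCA-mutated cancers, or BRCA-wildtype TNBC or platinum-refractory ovarian cancer, took oral drug continuously twice daily in 28-day cycles. There were nine dose levels from 50 to 500 mg BID under 3+3 escalation, run separately per cohort after the first DLT. Toxicities were graded by CTCAE v4.0, with DLTs assessed during cycle 1.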

## C[C@]1(c2nc3c(C(N)=O)cccc3[nH]2)CCCN1 [veliparib]
BRCAmut and BRCAwt combined
  Hypophosphatemia, Grade 2: 4 (4) number of patients (%)
  Hypophosphatemia, Grade 3: 2 (2) number of patients (%)
  Hypophosphatemia, Grade 4: 0 (0) number of patients (%)
  Insomnia, Any Grade: 7 (7) number of patients (%)
  Insomnia, Grade 1: 6 (6) number of patients (%)
  Insomnia, Grade 2: 1 (1) number of patients (%)
  Insomnia, Grade 3: 0 (0) number of patients (%)
  Insomnia, Grade 4: 0 (0) number of patients (%)
  Lymphocyte count decreased, Any Grade: 37 (38) number of patients (%)
  Lymphocyte count decreased, Grade 1: 7 (7) number of patients (%)
  Lymphocyte count decreased, Grade 2: 15 (15) number of patients (%)
  Lymphocyte count decreased, Grade 3: 14 (14) number of patients (%)
  Lymphocyte count decreased, Grade 4: 1 (1) number of patients (%)
  Myalgia, Any Grade: 5 (5) number of patients (%)
  Myalgia, Grade 1: 4 (4) number of patients (%)
  Myalgia, Grade 2: 1 (1) number of patients (%)
  Myalgia, Grade 3: 0 (0) number of patients (%)
  Myalgia, Grade 4: 0 (0) number of patients (%)
  Nausea, Any Grade: 64 (65) number of patients (%)
  Nausea, Grade 1: 42 (43) number of patients (%)
  Nausea, Grade 2: 20 (20) number of patients (%)
  Nausea, Grade 3: 2 (2) number of patients (%)
  Nausea, Grade 4: 0 (0) number of patients (%)
  Neutrophil count decreased, Any Grade: 17 (17) number of patients (%)
  Neutrophil count decreased, Grade 1: 13 (13) number of patients (%)
  Neutrophil count decreased, Grade 2: 4 (4) number of patients (%)
  Neutrophil count decreased, Grade 3: 0 (0) number of patients (%)
  Neutrophil count decreased, Grade 4: 0 (0) number of patients (%)
  Platelet count decreased, Any Grade: 18 (18) number of patients (%)
  Platelet count decreased, Grade 1: 14 (14) number of patients (%)
  Platelet count decreased, Grade 2: 3 (3) number of patients (%)
  Platelet count decreased, Grade 3: 0 (0) number of patients (%)
  Platelet count decreased, Grade 4: 1 (1) number of patients (%)
  Vomiting, Any Grade: 32 (33) number of patients (%)
  Vomiting, Grade 1: 25 (26) number of patients (%)
  Vomiting, Grade 2: 7 (7) number of patients (%)
  White blood cell decreased, Any Grade: 27 (28) number of patients (%)
  White blood cell decreased, Grade 1: 20 (20) number of patients (%)
  White blood cell decreased, Grade 2: 7 (7) number of patients (%)
  White blood cell decreased, Grade 3: 0 (0) number of patients (%)
  White blood cell decreased, Grade 4: 0 (0) number of patients (%)
BRCAmut group
  grade 3/4 decreased lymphocyte count: 14%
  incidence of grade 3/4 toxicity: 24%
BRCAmut, DL1 50/50 mg AM/PM
  Abdominal pain, Grade 3: 0 number of patients (%)
  Alkaline phosphatase increased, Grade 3: 1 (14) number of patients (%)
  Anemia, Grade 3: 0 number of patients (%)
  Anemia, Grade 4: 0 number of patients (%)
  Any Grade 3/4 toxicity: 1 (14) number of patients (%)
  Any Grade 3 toxicity: 1 (14) number of patients (%)
  Any Grade 4 toxicity: 0 number of patients (%)
  Appendicitis, Grade 3: 0 number of patients (%)
  Aspartate aminotransferase increased, Grade 3: 1 (14) number of patients (%)
  Dehydration, Grade 3: 0 number of patients (%)
  Dyspnea, Grade 4: 0 number of patients (%)
  Fatigue, Grade 3: 0 number of patients (%)
  Headache, Grade 3: 0 number of patients (%)
  Hypophosphatemia, Grade 3: 0 number of patients (%)
  Lymphocyte count decreased, Grade 3: 0 number of patients (%)
  Lymphocyte count decreased, Grade 4: 0 number of patients (%)
  Nausea, Grade 3: 0 number of patients (%)
  Platelet count decreased, Grade 4: 0 number of patients (%)
  Thromboembolic event, Grade 3: 0 number of patients (%)
  Thromboembolic event, Grade 4: 0 number of patients (%)
  Urinary tract infection, Grade 3: 0 number of patients (%)
BRCAmut, DL2 100/50 mg AM/PM
  Abdominal pain, Grade 3: 0 number of patients (%)
  Alkaline phosphatase increased, Grade 3: 0 number of patients (%)
  Anemia, Grade 3: 0 number of patients (%)
  Anemia, Grade 4: 0 number of patients (%)
  Any Grade 3/4 toxicity: 1 (33) number of patients (%)
  Any Grade 3 toxicity: 0 number of patients (%)
  Any Grade 4 toxicity: 1 (33) number of patients (%)
  Appendicitis, Grade 3: 0 number of patients (%)
  Aspartate aminotransferase increased, Grade 3: 0 number of patients (%)
  Dehydration, Grade 3: 0 number of patients (%)
  Dyspnea, Grade 4: 0 number of patients (%)
  Fatigue, Grade 3: 0 number of patients (%)
  Headache, Grade 3: 0 number of patients (%)
  Hypophosphatemia, Grade 3: 0 number of patients (%)
  Lymphocyte count decreased, Grade 3: 0 number of patients (%)
  Lymphocyte count decreased, Grade 4: 0 number of patients (%)
  Nausea, Grade 3: 0 number of patients (%)
  Platelet count decreased, Grade 4: 0 number of patients (%)
  Thromboembolic event, Grade 3: 0 number of patients (%)
  Thromboembolic event, Grade 4: 1 (33) number of patients (%)
  Urinary tract infection, Grade 3: 0 number of patients (%)
BRCAmut, DL3 100/100 mg AM/PM
  Abdominal pain, Grade 3: 0 number of patients (%)
  Alkaline phosphatase increased, Grade 3: 0 number of patients (%)

Source: publication PMC9116722 (Cancer chemotherapy and pharmacology, 2022)
